Measurements taken from ChEMBL document CHEMBL4393708, “Pyridinylimidazoles as dual glycogen synthase kinase 3β/p38α mitogen-activated protein kinase inhibitors” (Eur J Med Chem, 2019).
Converted amounts (≈) assume the structure as drawn.

Tests used:
[1] = Metabolic stability in human liver microsomes assessed as parent compound remaining after 120 mins by LC-MS analysis relative to control; format: ADME, Microsome; details: read-out: Stability
[2] = Drug metabolism in RjOrl:Swiss CD-1 mouse assessed as ratio of compound to N-(4-(4-(4-Fluorophenyl)-2-(methylsulfinyl)-1H-imidazol-5-yl)pyridin-2-yl)cyclopropanecarboxamide metabolite level at 10 mg/kg, iv administered as single dose measured after 10 mins by LC-MS analysis; format: ADME, organism-based; details: in vivo
How it was run: (§1)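 Adult male RjOrl:Swiss CD-1 mice got one intravenous dose of 10 mg/kg. Plasma was sampled at 10, 30 and 120 min. After the last sample the mice were sacrificed and brains dissected. Blood and brain samples were prepared and analysed by LC-MS for parent and sulfoxide metabolite; brain levels reported as ng/g.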

hERG (KCNH2) = hERG (KCNH2) (Homo sapiens, UniProt Q12809); test: Inhibition of tracer Red binding to human ERG expressed in membranes at 10 uM after 4 hrs by fluorescence polarization assay relative to control; details: membranes expressing human ERG, probe tracer Red
[3] = Drug metabolism in human liver microsomes assessed as N-(4-(4-(4-Fluorophenyl)-2-(methylsulfinyl)-1H-imidazol-5-yl)pyridin-2-yl)cyclopropanecarboxamide metabolite formation by measuring half life by LC-MS analysis; format: ADME, Microsome
How it was run: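 Incubation with human liver microsomes for up to 4 h. Remaining parent and sulfoxide metabolite formation were followed over time, giving a half-life for the oxidation.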

[4] = Metabolic stability in human liver microsomes assessed as parent compound remaining after 30 mins by LC-MS analysis relative to control; format: ADME, Microsome; details: read-out: Stability
[5] = target: Mitogen-activated protein kinase 14 (Homo sapiens, UniProt Q16539); test: Inhibition of p38alpha MAPK (unknown origin) using ATF-2 as substrate after 1 hr by ELISA
[6] = Drug metabolism in RjOrl:Swiss CD-1 mouse at 10 mg/kg, iv administered as single dose measured after 2 hrs by LC-MS relative to control; format: ADME, organism-based; details: in vivo; how it was run: as §1
[7] = Metabolic stability in human liver microsomes assessed as parent compound remaining after 10 mins by LC-MS analysis relative to control; format: ADME, Microsome; details: read-out: Stability
Blood = test: Inhibition of LPS-induced TNFalpha production in human whole blood preincubated with compound for 15 mins followed by LPS addition measured after 2.5 hrs by ELISA; format: functional, tissue-based
CYP2D6 = CYP2D6 (Homo sapiens, UniProt P10635); test: Inhibition of human recombinant CYP2D6 expressed in baculovirus infected insect cells using EOMCC as substrate at 10 uM in presence of NADPH by fluorimetric analysis relative to control; format: ADME; details: probe EOMCC
Cytochrome P450 2C19 = Cytochrome P450 2C19 (Homo sapiens, UniProt P33261); test: Inhibition of human recombinant CYP2C19 expressed in baculovirus infected insect cells using EOMCC as substrate in presence of NADPH by fluorimetric analysis relative to control; format: ADME; details: recombinant enzyme
[8] = target: T1, Glycogen synthase kinase-3 beta (Homo sapiens, UniProt P49841); test: Competitive inhibition of human recombinant full length GSK3beta using YRRAAVPPSPSLSRHSSPHQ(pS)EDEEE as substrate preincubated with enzyme for 10 mins followed by substrate and 100 uM ATP addition measured after 60 mins by ADP-Glo luminescence assay
How it was run: (§2)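 Recombinant human GSK3β at 0.58 ng/µL with 0.2 µg/µL substrate G50-58; ATP at 25 µM, 100 µM or 500 µM, each as its line states. Compounds in serial dilutions were preincubated with kinase for 10 min at rt. Substrate/ATP was then added and the reaction ran 60 min at rt. ADP-Glo reagent 60 min, detection reagent 30 min, then luminescence read (500 ms integration).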

CYP2C9 = CYP2C9 (Homo sapiens, UniProt P11712); test: Inhibition of human recombinant CYP2C9 expressed in baculovirus infected insect cells using OOMR as substrate at 10 uM in presence of NADPH by fluorimetric analysis relative to control; format: ADME; details: probe OOMR
[9] = Solubility of the compound in PBS buffer at pH 7.8 after 1 hr by HPLC analysis; format: physicochemical
[10] = target: Glycogen synthase kinase-3 alpha (Homo sapiens, UniProt P49840); test: Inhibition of human recombinant full length GSK3alpha using YRRAAVPPSPSLSRHSSPHQ(pS)EDEEE as substrate preincubated with enzyme for 10 mins followed by substrate and 25 uM ATP addition measured after 60 mins by ADP-Glo luminescence assay
How it was run: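 Recombinant human GSK3α at 0.50 ng/µL, 25 µM ATP, 0.2 µg/µL substrate G50-58, serial compound dilutions. Kinase was preincubated with compound 10 min at rt, then run 60 min at rt after substrate/ATP addition. ADP-Glo reagent 60 min, detection reagent 30 min, luminescence read. Uninhibited-kinase and ATP/substrate-only controls were included.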

[11] = target: T1, Glycogen synthase kinase-3 beta; test: Competitive inhibition of human recombinant full length GSK3beta using YRRAAVPPSPSLSRHSSPHQ(pS)EDEEE as substrate preincubated with enzyme for 10 mins followed by substrate and 25 uM ATP addition measured after 60 mins by ADP-Glo luminescence assay
How it was run: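 Compounds in serial dilutions were preincubated with kinase for 10 min at rt. Substrate/ATP was then added and the reaction ran 60 min at rt. ADP-Glo reagent 60 min, detection reagent 30 min, then luminescence read (500 ms integration).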

[12] = Metabolic stability in human liver microsomes assessed as parent compound remaining after 60 mins by LC-MS analysis relative to control; format: ADME, Microsome; details: read-out: Stability
[13] = Metabolic stability in human liver microsomes assessed as parent compound remaining after 20 mins by LC-MS analysis relative to control; format: ADME, Microsome; details: read-out: Stability
[14] = Metabolic stability in human liver microsomes assessed as parent compound remaining after 240 mins by LC-MS analysis relative to control; format: ADME, Microsome; details: read-out: Stability
[15] = target: T1, Glycogen synthase kinase-3 beta; test: Competitive inhibition of human recombinant full length GSK3beta using YRRAAVPPSPSLSRHSSPHQ(pS)EDEEE as substrate preincubated with enzyme for 10 mins followed by substrate and 500 uM ATP addition measured after 60 mins by ADP-Glo luminescence assay; how it was run: as §2
CYP3A4 = CYP3A4 (Homo sapiens, UniProt P08684); test: Inhibition of human recombinant CYP3A4 expressed in baculovirus infected insect cells using BOMR as substrate at 10 uM in presence of NADPH by fluorimetric analysis relative to control; format: ADME; details: probe BOMR
CYP1A2 = CYP1A2 (Homo sapiens, UniProt P05177); test: Inhibition of human recombinant CYP1A2 expressed in baculovirus infected insect cells using 3-cyano-7-ethoxycoumarin as substrate at 10 uM in presence of NADPH by fluorimetric analysis relative to control; format: ADME; details: probe 3-cyano-7-ethoxycoumarin
[16] = Metabolic stability in human liver microsomes assessed as parent compound remaining after 180 mins by LC-MS analysis relative to control; format: ADME, Microsome; details: read-out: Stability

T1 sequence (P49841 whole entry): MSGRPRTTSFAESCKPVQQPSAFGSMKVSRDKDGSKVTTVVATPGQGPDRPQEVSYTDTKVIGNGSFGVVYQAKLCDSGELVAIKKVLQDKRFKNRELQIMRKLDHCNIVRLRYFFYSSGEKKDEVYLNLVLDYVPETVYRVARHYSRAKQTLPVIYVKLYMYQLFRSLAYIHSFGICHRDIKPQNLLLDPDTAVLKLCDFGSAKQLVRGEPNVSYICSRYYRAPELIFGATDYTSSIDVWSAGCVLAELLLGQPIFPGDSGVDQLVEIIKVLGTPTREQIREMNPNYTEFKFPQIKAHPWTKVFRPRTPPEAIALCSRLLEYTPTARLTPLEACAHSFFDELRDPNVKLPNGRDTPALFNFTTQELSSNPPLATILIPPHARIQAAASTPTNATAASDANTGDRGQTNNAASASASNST
Cytochrome P450 2C19, sequence (P33261 whole entry): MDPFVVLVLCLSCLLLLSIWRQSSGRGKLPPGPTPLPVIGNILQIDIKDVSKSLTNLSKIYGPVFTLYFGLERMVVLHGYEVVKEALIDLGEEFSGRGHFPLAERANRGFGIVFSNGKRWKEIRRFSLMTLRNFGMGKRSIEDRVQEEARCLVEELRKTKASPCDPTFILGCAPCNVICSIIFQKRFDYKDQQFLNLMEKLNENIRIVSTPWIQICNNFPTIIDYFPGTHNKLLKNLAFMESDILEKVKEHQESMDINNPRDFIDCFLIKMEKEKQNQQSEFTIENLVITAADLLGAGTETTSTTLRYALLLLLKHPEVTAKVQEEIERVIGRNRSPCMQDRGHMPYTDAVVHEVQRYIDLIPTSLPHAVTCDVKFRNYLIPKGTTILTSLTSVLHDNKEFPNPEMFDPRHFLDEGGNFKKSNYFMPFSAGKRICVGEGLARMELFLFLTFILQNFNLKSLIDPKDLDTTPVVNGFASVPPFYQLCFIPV
Glycogen synthase kinase-3 alpha, sequence (P49840 whole entry): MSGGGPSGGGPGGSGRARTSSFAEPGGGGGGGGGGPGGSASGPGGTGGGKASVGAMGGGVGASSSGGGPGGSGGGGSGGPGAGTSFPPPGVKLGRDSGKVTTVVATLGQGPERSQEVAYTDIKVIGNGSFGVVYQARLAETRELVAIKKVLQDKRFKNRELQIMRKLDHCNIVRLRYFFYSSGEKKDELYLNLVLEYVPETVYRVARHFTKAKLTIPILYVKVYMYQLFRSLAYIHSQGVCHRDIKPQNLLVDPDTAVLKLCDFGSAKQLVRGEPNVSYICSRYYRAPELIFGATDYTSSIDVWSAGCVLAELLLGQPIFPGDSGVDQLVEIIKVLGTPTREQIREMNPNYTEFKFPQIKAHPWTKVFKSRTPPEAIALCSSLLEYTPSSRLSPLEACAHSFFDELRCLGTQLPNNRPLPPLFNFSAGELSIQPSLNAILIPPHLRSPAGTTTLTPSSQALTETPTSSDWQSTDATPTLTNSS
CYP2C9, sequence (P11712 whole entry): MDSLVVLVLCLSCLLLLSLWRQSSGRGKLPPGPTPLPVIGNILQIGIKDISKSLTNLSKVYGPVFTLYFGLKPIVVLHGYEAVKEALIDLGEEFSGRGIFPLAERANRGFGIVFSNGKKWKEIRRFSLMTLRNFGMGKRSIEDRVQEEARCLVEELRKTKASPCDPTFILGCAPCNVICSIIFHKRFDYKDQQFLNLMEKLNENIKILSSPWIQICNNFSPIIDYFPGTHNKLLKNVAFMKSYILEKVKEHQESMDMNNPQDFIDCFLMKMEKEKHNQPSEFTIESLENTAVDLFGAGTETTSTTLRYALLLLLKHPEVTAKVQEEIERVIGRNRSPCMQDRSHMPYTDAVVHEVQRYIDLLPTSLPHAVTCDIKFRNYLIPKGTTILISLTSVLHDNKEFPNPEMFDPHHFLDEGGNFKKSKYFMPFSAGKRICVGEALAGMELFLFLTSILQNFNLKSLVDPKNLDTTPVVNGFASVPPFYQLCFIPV
CYP1A2, sequence (P05177 whole entry): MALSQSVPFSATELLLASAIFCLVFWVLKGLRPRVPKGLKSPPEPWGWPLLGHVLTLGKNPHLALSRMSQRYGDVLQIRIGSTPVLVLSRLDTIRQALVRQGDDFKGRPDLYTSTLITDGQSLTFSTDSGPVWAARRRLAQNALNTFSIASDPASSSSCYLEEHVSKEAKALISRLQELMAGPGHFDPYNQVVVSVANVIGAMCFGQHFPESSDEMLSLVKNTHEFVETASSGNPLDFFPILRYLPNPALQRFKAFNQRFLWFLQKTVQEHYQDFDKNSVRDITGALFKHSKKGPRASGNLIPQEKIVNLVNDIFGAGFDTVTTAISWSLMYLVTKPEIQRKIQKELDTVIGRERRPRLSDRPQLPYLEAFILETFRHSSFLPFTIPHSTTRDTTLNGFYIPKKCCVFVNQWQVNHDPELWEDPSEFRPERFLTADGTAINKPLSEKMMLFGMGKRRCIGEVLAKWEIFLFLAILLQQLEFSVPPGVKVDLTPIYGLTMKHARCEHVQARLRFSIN
Mitogen-activated protein kinase 14, sequence (Q16539 whole entry): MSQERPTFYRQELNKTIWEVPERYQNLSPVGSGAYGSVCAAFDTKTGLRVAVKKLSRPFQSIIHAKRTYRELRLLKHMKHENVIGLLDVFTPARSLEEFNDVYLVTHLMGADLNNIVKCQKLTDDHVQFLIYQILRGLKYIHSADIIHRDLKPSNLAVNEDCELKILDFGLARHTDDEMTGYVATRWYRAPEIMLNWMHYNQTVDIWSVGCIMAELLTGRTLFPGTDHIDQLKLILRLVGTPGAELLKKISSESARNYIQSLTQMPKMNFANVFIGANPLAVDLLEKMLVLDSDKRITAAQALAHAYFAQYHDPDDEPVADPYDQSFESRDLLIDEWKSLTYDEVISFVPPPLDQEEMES
hERG (KCNH2), sequence (Q12809 whole entry): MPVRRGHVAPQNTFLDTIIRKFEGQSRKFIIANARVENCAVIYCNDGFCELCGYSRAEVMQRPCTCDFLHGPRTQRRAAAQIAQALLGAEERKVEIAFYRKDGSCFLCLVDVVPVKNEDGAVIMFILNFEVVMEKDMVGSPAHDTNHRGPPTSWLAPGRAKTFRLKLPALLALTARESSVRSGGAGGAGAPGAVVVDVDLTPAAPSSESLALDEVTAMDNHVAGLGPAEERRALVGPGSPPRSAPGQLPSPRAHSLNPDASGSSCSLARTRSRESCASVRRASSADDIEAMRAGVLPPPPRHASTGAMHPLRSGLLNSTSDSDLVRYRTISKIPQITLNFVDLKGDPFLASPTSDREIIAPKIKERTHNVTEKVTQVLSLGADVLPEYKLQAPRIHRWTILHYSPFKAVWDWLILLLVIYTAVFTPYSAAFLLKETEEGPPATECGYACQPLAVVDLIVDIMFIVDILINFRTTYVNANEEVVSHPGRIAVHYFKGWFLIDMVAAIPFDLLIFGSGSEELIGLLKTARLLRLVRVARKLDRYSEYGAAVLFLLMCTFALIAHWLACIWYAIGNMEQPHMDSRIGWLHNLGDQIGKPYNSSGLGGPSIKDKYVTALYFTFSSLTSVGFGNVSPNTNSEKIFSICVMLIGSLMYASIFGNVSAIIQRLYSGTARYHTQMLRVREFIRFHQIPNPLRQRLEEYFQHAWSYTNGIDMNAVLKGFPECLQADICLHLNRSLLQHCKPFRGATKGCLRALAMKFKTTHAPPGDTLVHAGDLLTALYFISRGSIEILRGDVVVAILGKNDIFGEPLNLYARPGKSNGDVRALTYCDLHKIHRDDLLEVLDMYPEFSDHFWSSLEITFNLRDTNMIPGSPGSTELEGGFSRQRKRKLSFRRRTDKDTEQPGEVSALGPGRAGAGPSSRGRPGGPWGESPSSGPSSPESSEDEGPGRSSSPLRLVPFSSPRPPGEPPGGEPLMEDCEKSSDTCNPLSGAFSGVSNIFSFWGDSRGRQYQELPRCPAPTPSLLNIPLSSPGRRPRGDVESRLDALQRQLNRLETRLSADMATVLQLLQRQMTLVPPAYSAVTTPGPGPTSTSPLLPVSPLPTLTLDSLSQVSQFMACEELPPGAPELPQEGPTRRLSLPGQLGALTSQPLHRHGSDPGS
CYP3A4, sequence (P08684 whole entry): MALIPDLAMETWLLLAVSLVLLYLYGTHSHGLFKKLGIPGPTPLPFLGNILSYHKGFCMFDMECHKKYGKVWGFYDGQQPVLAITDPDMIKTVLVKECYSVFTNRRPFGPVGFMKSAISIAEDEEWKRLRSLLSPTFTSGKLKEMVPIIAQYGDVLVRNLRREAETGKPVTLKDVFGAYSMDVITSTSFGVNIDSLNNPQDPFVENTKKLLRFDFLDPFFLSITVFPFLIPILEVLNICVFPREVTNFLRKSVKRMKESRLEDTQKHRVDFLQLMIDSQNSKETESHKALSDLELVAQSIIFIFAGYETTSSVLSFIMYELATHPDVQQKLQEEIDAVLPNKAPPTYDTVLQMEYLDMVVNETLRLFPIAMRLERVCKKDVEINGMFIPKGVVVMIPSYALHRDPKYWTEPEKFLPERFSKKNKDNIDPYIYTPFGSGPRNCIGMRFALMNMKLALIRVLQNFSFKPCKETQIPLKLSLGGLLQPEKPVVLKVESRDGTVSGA
CYP2D6, sequence (P10635 whole entry): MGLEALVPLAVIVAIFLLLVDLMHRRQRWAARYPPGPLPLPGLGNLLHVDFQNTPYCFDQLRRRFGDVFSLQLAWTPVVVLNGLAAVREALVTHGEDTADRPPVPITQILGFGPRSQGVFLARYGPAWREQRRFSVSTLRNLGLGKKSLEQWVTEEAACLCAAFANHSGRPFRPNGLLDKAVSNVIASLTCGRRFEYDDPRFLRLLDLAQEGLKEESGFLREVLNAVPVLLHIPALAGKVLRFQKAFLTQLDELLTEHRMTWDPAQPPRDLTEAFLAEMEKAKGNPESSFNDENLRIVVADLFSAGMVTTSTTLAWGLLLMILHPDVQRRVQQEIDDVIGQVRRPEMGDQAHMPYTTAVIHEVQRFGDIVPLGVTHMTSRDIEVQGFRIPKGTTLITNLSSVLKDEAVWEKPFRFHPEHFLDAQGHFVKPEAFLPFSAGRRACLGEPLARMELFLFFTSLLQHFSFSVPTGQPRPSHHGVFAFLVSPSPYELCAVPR

Question: For `CSc1nc(-c2ccc(F)cc2)c(-c2ccnc(NC(=O)C3CC3)c2)[nH]1`, which remaining at 2 h [1] is on record?
Answer: 65.9%

Question: What about the Ratio [2] of the same compound?
Answer: 0.5

Question: And the inhibition at 4 h, 10 µM (hERG (KCNH2))?
Answer: 30.1%

Question: And the t1/2 [3]?
Answer: 3.17 h

Question: And the remaining at 0.5 h [4]?
Answer: 89.6%

Question: What about the IC50 [5] of the same compound?
Answer: 24 nM

Question: What about the Drug metabolism [6] of the same compound?
Answer: Metabolite_Detected

Question: What about the remaining at 10 min [7] of the same compound?
Answer: 98.8%

Question: And the IC50 (Blood)?
Answer: 541 nM

Question: What about the inhibition at 10 µM (CYP2D6) of the same compound?
Answer: 14.6%

Question: And the “inhibition (INH)” value (Cytochrome P450 2C19)?
Answer: 56.1%

Question: And the IC50 [8]?
Answer: 174 nM

Question: What about the inhibition at 10 µM (CYP2C9) of the same compound?
Answer: 77.7%

Question: What about the solubility at 1 h [9] of the same compound?
Answer: 51 µg/mL (≈ 138 µM)

Question: And the IC50 [10]?
Answer: 300 nM

Question: What about the IC50 [11] of the same compound?
Answer: 18.5 to 40 nM

Question: What about the remaining at 1 h [12] of the same compound?
Answer: 81.8%

Question: What about the remaining at 20 min [13] of the same compound?
Answer: 97.9%

Question: What about the remaining at 4 h [14] of the same compound?
Answer: 44%

Question: What about the IC50 [15] of the same compound?
Answer: 423 nM

Question: And the inhibition at 10 µM (CYP3A4)?
Answer: 75.6%

Question: What about the inhibition at 10 µM (CYP1A2) of the same compound?
Answer: 88.4%

Question: What about the remaining at 3 h [16] of the same compound?
Answer: 52.1%
